{"source": "ChEMBL document CHEMBL1145966", "about": "“Orally active analogues of the dopaminergic prodrug 6-(N,N-di-n-propylamino)-3,4,5,6,7,8-hexahydro-2H-naphthalen-1-one: synthesis and pharmacological activity” (J Med Chem, 2003)", "key": {"D(2) dopamine receptor": {"biological_target": "D(2) dopamine receptor (Bos taurus, UniProt P20288)", "sequence (P20288 whole entry)": "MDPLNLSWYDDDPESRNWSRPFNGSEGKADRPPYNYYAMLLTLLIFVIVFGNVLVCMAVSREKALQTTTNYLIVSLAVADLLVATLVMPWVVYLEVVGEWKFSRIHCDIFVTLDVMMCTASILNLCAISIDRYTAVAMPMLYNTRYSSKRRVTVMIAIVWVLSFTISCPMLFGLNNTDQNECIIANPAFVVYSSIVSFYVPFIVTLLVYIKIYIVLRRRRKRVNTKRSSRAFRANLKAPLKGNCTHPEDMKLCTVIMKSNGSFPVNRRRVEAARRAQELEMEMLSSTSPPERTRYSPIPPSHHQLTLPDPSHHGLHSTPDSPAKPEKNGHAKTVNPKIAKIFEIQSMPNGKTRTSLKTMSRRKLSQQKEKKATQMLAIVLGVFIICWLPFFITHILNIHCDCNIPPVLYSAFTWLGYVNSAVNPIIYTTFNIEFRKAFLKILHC", "assay": "Binding affinity of compound for Dopamine receptor D2 using [3H]N-0437"}, "D(1A) dopamine receptor": {"biological_target": "D(1A) dopamine receptor (Bos taurus, UniProt Q95136)", "sequence (Q95136 whole entry)": "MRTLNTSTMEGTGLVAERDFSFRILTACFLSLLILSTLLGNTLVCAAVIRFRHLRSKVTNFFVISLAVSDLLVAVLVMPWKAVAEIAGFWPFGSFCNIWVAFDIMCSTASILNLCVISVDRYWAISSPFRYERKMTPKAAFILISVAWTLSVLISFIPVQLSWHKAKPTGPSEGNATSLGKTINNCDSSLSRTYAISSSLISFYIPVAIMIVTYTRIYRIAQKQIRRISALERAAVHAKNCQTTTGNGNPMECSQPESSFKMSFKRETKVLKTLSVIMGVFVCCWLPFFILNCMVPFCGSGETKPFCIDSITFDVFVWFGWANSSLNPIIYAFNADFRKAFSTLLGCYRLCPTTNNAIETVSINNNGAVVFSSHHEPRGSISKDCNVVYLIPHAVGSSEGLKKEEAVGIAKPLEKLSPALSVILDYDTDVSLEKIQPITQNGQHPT", "assay": "Binding affinity of compound for Dopamine receptor D1 using [3H]-SCH- 23390", "procedure,_shortened": "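Rat striatal membranes; inhibition of 0.20 nM [3H]SCH23390 binding at D1 sites, following Hyttel et al. Ki in nM, n = 3, SEM < 10%.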"}, "Rattus norvegicus [1]": {"tested_on": "Rattus norvegicus", "assay": "Total full contralateral turn in rat was observed at a dose of 1.0 mg kg-1 administered perorally", "format": "functional", "settings": "route oral"}, "Rattus norvegicus [2]": {"tested_on": "Rattus norvegicus", "assay": "Total full contralateral turn in rat was observed at a dose of 0.3 mg kg-1 administered perorally", "format": "functional", "settings": "route oral"}, "Rattus norvegicus [3]": {"tested_on": "Rattus norvegicus", "assay": "Total full contralateral turn in rat was observed at a dose of 0.1 mg kg-1 administered perorally", "format": "functional", "settings": "route oral"}}}
{"smiles": "CCCN(CCC)[C@@H]1Cc2cccc(O)c2C[C@H]1C", "values": [{"measurement": "Ki", "setting": "D(2) dopamine receptor", "result": 3, "unit": "nM"}, {"measurement": "Ki", "setting": "D(1A) dopamine receptor", "result": 1.1, "unit": "nM"}]}
{"smiles": "CCCN(CCC)C1CCC2=C(C1)CC(C)(C)CC2=O", "note": "(racemic)", "values": [{"measurement": "Total turns", "setting": "Rattus norvegicus [1]", "result": 204}, {"measurement": "Total turns", "setting": "Rattus norvegicus [2]", "result": 23}]}
{"smiles": "CCCN(CC)C1CCC2=C(CCCC2=O)C1", "note": "(racemic)", "values": [{"measurement": "Total turns", "setting": "Rattus norvegicus [3]", "result": 4840}, {"measurement": "Total turns", "setting": "Rattus norvegicus [2]", "result": 8901}]}
{"smiles": "CCCN(CCc1cccs1)[C@H]1CCc2c(ccc(O)c2O)C1", "note": "(racemic)", "values": [{"measurement": "Ki", "setting": "D(2) dopamine receptor", "result": 6, "unit": "nM"}, {"measurement": "Ki", "setting": "D(1A) dopamine receptor", "result": 110, "unit": "nM"}]}
{"smiles": "CCCN(CCc1cccs1)C1CCC2=C(CCCC2=O)C1", "note": "(racemic)", "values": [{"measurement": "Total turns", "setting": "Rattus norvegicus [3]", "result": 262}, {"measurement": "Total turns", "setting": "Rattus norvegicus [1]", "result": 503}]}
{"smiles": "C#CCN(C)C1CCC2=C(CCCC2=O)C1", "note": "(racemic)", "values": [{"measurement": "Total turns", "setting": "Rattus norvegicus [3]", "result": 713}, {"measurement": "Total turns", "setting": "Rattus norvegicus [2]", "result": 513}]}
{"smiles": "CCCN(C)C1CCC2=C(CCCC2=O)C1", "note": "(racemic)", "values": [{"measurement": "Total turns", "setting": "Rattus norvegicus [3]", "result": 2928}, {"measurement": "Total turns", "setting": "Rattus norvegicus [2]", "result": 5740}]}
{"smiles": "CCCN(CCCF)C1CCC2=C(CCCC2=O)C1", "note": "(racemic)", "values": [{"measurement": "Total turns", "setting": "Rattus norvegicus [1]", "result": 7540}, {"measurement": "Total turns", "setting": "Rattus norvegicus [2]", "result": 5194}]}
{"smiles": "CCCN(CCC)[C@H]1CCC2=C(CCCC2=O)C1", "note": "(racemic)", "values": [{"measurement": "Total turns", "setting": "Rattus norvegicus [3]", "result": 2312}, {"measurement": "Total turns", "setting": "Rattus norvegicus [1]", "result": 8787}, {"measurement": "Total turns", "setting": "Rattus norvegicus [2]", "result": 5354}]}
{"smiles": "CCCN(CCc1cccs1)[C@H]1CCc2c(O)cccc2C1", "note": "(racemic) [ROTIGOTINE]", "values": [{"measurement": "Ki", "setting": "D(2) dopamine receptor", "result": 15, "unit": "nM"}, {"measurement": "Ki", "setting": "D(1A) dopamine receptor", "result": 500, "unit": "nM"}]}
